Consider 20 compounds from ChEMBL document CHEMBL3603784, “Novel hybrids of 3-n-butylphthalide and edaravone: Design, synthesis and evaluations as potential anti-ischemic stroke agents” (2015).

SMILES strings stand for the structures. The source made the active and inactive calls. The calls are words filed in the database; no cut-off is given here.

The nature of test [1]: Antiplatelet activity in rabbit platelet rich plasma assessed as inhibition of ADP-induced platelet aggregation at 0.1 mM preincubated for 5 mins followed by ADP addition measured after 5 mins by Born's turbidimetric method relative to control. Conditions: Oryctolagus cuniculus. In kind it is functional. In a few lines:
(§1)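 Rabbit PRP was taken from centrifugation supernatant, and PPP was obtained at 3000 rpm for 10 min. PRP was pretreated in duplicate with test agent or vehicle for 5 min at 37 °C, then given ADP (10 µM) or AA (1 mM). Aggregation was followed turbidimetrically by optical density. Results are % inhibition versus vehicle-treated, inducer-exposed samples, n = 6, mean ± SD.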

Test [2] in a line: Antiplatelet activity in rabbit platelet rich plasma assessed as inhibition of arachidonic acid-induced platelet aggregation at 0.1 mM preincubated for 5 mins followed by arachidonic acid addition measured after 5 mins by Born's turbidimetric method relative to control. In kind it is functional. Conditions: Oryctolagus cuniculus. In a few lines: as §1
Test [3] deals with PC-12. Briefly: Neuroprotective activity against H2O2-induce cell damage in rat PC12 cells assessed as cell viability at 10 uM preincubated for 1 hr followed by H2O2 induction measured after 3 hrs by MTT assay. The format is functional, cell-based.
Test [4] deals with PC-12. Briefly: Antioxidant activity in rat PC12 cells assessed as reduction of H2O2/Fe2+-mediated hydroxyl radical formation at 10 uM preincubated for 1 hr followed by H2O2/Fe2+ addition by Griess assay. The format is functional. In a few lines:
(§2)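 PC12 cells grown in DMEM with 10% heat-inactivated horse serum, 5% FBS, 1.0 mM sodium pyruvate, penicillin/streptomycin, 37 °C, 5% CO2. Cells pretreated in triplicate for 1 h, then exposed to 1 mM H2O2/20 µM Fe2+ (pH 7.4). After a medium change, cells were collected in 0.5 mL phosphate buffer (pH 7.4). Hydroxyl radical activity was read by Griess assay.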

The subject of test [5] is PC-12. Briefly: Antioxidant activity in rat PC12 cells assessed as reduction of NADH-mediated superoxide anion radical formation at 10 uM preincubated for 1 hr followed by NADH addition by NBT assay. The format is functional. In a few lines:
(§3)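 PC12 cells were cultured as for the other PC12 assays and pretreated in triplicate for 1 h. Each tube then received DMSO, 468 µM NADH and 300 µM NBT. Superoxide activity was read by NBT assay, with DMSO used to fully dissolve the formazan.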

A short description of test [6]: Neuroprotective activity against H2O2-induce cell damage in rat PC12 cells assessed as cell viability at 10 uM preincubated for 1 hr followed by H2O2 induction measured after 3 hrs by MTT assay (reference value: 50.85%). Conditions: PC-12, read-out: Activity. The format is functional. For orientation: Formazan colour is commonly taken as a measure of viable cells.

A short description of test [7]: Antiplatelet activity in rabbit platelet rich plasma assessed as inhibition of arachidonic acid-induced platelet aggregation at 0.1 mM preincubated for 5 mins followed by arachidonic acid addition measured after 5 mins by Born's turbidimetric method in presence of NBP relative to control. Conditions: Oryctolagus cuniculus. In kind it is functional. In a few lines: as §1

Test [8] is described as follows: Antiplatelet activity in rabbit platelet rich plasma assessed as inhibition of ADP-induced platelet aggregation at 0.1 mM preincubated for 5 mins followed by ADP addition measured after 5 mins by Born's turbidimetric method in presence of NBP relative to control. Conditions: Oryctolagus cuniculus. The format is functional. In a few lines:
as §1

In test [9] the test system is PC-12. The experiment in a line: Antioxidant activity in rat PC12 cells assessed as reduction of NADH-mediated superoxide anion radical formation at 10 uM preincubated for 1 hr followed by NADH addition by NBT assay in presence of NBP. In kind it is functional. In a few lines:
as §3

Test [10] in a line: Neuroprotective activity against H2O2-induce cell damage in rat PC12 cells assessed as cell viability at 10 uM preincubated for 1 hr followed by H2O2 induction measured after 3 hrs by MTT assay in presence of NBP (reference value: 50.85%). In kind it is functional. Conditions: PC-12, read-out: Activity.
The subject of test [11] is PC-12. Briefly: Antioxidant activity in rat PC12 cells assessed as reduction of H2O2/Fe2+-mediated hydroxyl radical formation at 10 uM preincubated for 1 hr followed by H2O2/Fe2+ addition by Griess assay in presence of NBP. In kind it is functional. In a few lines:
as §2

Test [12] deals with PC-12. Briefly: Antioxidant activity in rat PC12 cells assessed as reduction of NADH-mediated superoxide anion radical formation at 10 uM preincubated for 1 hr followed by NADH addition by NBT assay in presence of edaravone. In kind it is functional. In a few lines: as §3
Test [13] relates to PC-12. The experiment in a line: Antioxidant activity in rat PC12 cells assessed as reduction of H2O2/Fe2+-mediated hydroxyl radical formation at 10 uM preincubated for 1 hr followed by H2O2/Fe2+ addition by Griess assay in presence of edaravone. The format is functional. In a few lines:
as §2
Background: The Griess reaction detects nitrite, a stable product of nitric oxide.

Test [14] in a line: Antiplatelet activity in rabbit platelet rich plasma assessed as inhibition of ADP-induced platelet aggregation at 0.1 mM preincubated for 5 mins followed by ADP addition measured after 5 mins by Born's turbidimetric method in presence of edaravone relative to control. The format is functional. Conditions: Oryctolagus cuniculus. In a few lines:
as §1

A short description of test [15]: Antiplatelet activity in rabbit platelet rich plasma assessed as inhibition of arachidonic acid-induced platelet aggregation at 0.1 mM preincubated for 5 mins followed by arachidonic acid addition measured after 5 mins by Born's turbidimetric method in presence of edaravone relative to control. Conditions: Oryctolagus cuniculus. The format is functional. In a few lines: as §1

Test [16] in a line: Neuroprotective activity against H2O2-induce cell damage in rat PC12 cells assessed as cell viability at 10 uM preincubated for 1 hr followed by H2O2 induction measured after 3 hrs by MTT assay in presence of edaravone (reference value: 50.85%). The format is functional. Conditions: PC-12, read-out: Activity.
The nature of test [17]: Neuroprotective activity against H2O2-induce cell damage in rat PC12 cells assessed as cell viability at 1 uM preincubated for 1 hr followed by H2O2 induction measured after 3 hrs by MTT assay (reference value: 50.85%). In kind it is functional. Conditions: PC-12, read-out: Activity.

For `CCCCC(OC(C)=O)c1ccccc1C(=O)Oc1cc(C(F)(F)F)nn1-c1cccc(Cl)c1` (centres undefined), the inhibition (usually the share of the control response that was lost under treatment) at 100 µM in test [1] worked out at 31.2%; in [2] it was 21.2%.
For `CCCCC(OC(C)=O)c1ccccc1C(=O)Oc1cc(C)nn1-c1cccc(Cl)c1` (centres undefined) the same measures were 35.2% and 46.1%.
Regarding `CCCCC(OC(C)=O)c1ccccc1C(=O)Oc1cc(C(F)(F)F)nn1-c1ccc(C)cc1` (centres undefined), the results for the inhibition at 100 µM in test [1] and in test [2] were 25.5% and 40.7%, respectively.
For `CC1=NN(c2ccc(F)cc2)C(=O)C1`, the inhibition at 100 µM was found to be 13.5% in [1] and 24.3% in [2]. In the test with PC-12 [3], the result was Active. Moreover, the Activity was found to be 31.7447 U/ml in the test with PC-12 [4] and 117.579 U/L with PC-12 [5].
`Clc1ccccc1CN1CCc2sccc2C1` [TICLOPIDINE]: in [6], the viability at 10 µM is 67.2%. Also, the inhibition at 100 µM in [1] stood at 11.5%. The Activity in the test with PC-12 [4] was 15.0616 U/ml; in the test with PC-12 [5] it was 26.9592 U/L.
Take `CCCCC(OC(C)=O)c1ccccc1C(=O)Oc1cc(C)nn1-c1ccc(C)cc1` (centres undefined): in test [6], the viability at 10 µM was found to be 86%. The inhibition at 100 µM was 21.3% in test [1] and 20.5% in [2].
Consider `CCCCC(OC(C)=O)c1ccccc1C(=O)Oc1cc(C)nn1-c1ccccc1` (centres undefined), for which the inhibition at 100 µM in [1] is 23%; in test [2], 15.4%.
For `CCCCC(OC(C)=O)c1ccccc1C(=O)Oc1cc(C(F)(F)F)nn1-c1ccccc1` (centres undefined) the same measures were 26.9% and 29.3%.
As for `CCCCC(OC(C)=O)c1ccccc1C(=O)Oc1cc(C(F)(F)F)nn1-c1ccc([N+](=O)[O-])cc1` (centres undefined), in test [6], the viability at 10 µM was determined as 87.3%. The inhibition at 100 µM in test [1] is 15.4%; in test [2], 21.3%.
Regarding `CC(=O)Oc1ccccc1C(=O)O` [ASPIRIN], the viability at 10 µM in test [6] came out at 77.4%. Also, the inhibition at 100 µM in test [2] is 16.2%. In addition, the Activity in the test on PC-12 [4] came out at 30.6956 U/ml; in the test with PC-12 [5] it was 79.3793 U/L.
As for `CCCCC(OC(C)=O)c1ccccc1C(=O)Oc1cc(C(F)(F)F)nn1-c1ccc(Cl)cc1` (centres undefined), the viability at 10 µM in test [6] worked out at 83%. In addition, the inhibition at 100 µM in [1] was found to be 23.2%; in [2], 26.6%.
Regarding `CCCCC(OC(C)=O)c1ccccc1C(=O)O` (centres undefined), the values for the inhibition at 100 µM in test [1] and in test [2] were 17.7% and 27.7%, respectively. For the same compound, in the test on PC-12 [3], the outcome was Active. Besides, the values for the Activity in the test on PC-12 [4] and in the test with PC-12 [5] were 17.6015 U/ml and 56.1954 U/L, respectively.
With `CC1=NN(c2ccccc2)C(=O)C1` [EDARAVONE], the viability at 10 µM in test [6] was determined as 76.9%; in test [10], 76.6%. Moreover, the inhibition at 100 µM was found to be 24.8% in [1], 25.5% in [2], 42.5% in test [7] and 28.1% in test [8]. In addition, the Activity in the test on PC-12 [4] came out at 25.2753 U/ml; in the test with PC-12 [9] it was 140.787 U/L; in the test on PC-12 [5] it was 97.6942 U/L; with PC-12 [11], 36.8347 U/ml.
`CCCCC1OC(=O)c2ccccc21` (racemic) [RAC-3-N-BUTYLPHTHALIDE]: the Activity in the test with PC-12 [12] came out at 140.787 U/L; in the test on PC-12 [13], 36.8347 U/ml; in the test with PC-12 [4], 16.2026 U/ml; in the test on PC-12 [5], 36.7429 U/L. Moreover, the results for the viability at 10 µM in test [6] and in [16] were 71% and 76.6%, respectively. For the same compound, the inhibition at 100 µM amounted to 22.9% in [1], 14.1% in [2], 28.1% in [14] and 42.5% in test [15].
`CCCCC(OC(C)=O)c1ccccc1C(=O)Oc1cc(C)nn1-c1ccc(F)cc1` (centres undefined): the viability at 10 µM in [6] stood at 93.3%. Besides, the inhibition at 100 µM in test [1] was determined as 31.8%; in [2], 59.9%. Also, the Activity is on record as 65.51 U/ml with PC-12 [4] and 141.49 U/L with PC-12 [5]. In test [17], the viability at 1 µM was found to be 88.1%.
On to `CCCCC(OC(C)=O)c1ccccc1C(=O)Oc1cc(C(F)(F)F)nn1-c1ccc(OC)cc1` (centres undefined), for which the inhibition at 100 µM turned out to be 19.9% in [1] and 37.7% in test [2].
As to `CCCCC(OC(C)=O)c1ccccc1C(=O)Oc1cc(C)nn1-c1ccc(Cl)cc1` (centres undefined), the inhibition at 100 µM came out at 29.3% in [1] and 40.3% in test [2].
In the case of `CCCCC(OC(C)=O)c1ccccc1C(=O)Oc1cc(C)nn1-c1ccc([N+](=O)[O-])cc1` (centres undefined), the viability at 10 µM in test [6] turned out to be 85.2%. Besides, the values for the inhibition at 100 µM in [1] and in test [2] were 33.9% and 39.6%, respectively.
Consider `CCCCC(OC(C)=O)c1ccccc1C(=O)Oc1cc(C)nn1-c1ccc(OC)cc1` (centres undefined), for which the inhibition at 100 µM in [1] worked out at 30.2%; in test [2], 29.4%.
For `CCCCC(OC(C)=O)c1ccccc1C(=O)Oc1cc(C(F)(F)F)nn1-c1ccc(F)cc1` (centres undefined) the same measures were 13.6% and 27.5%.
